Converted amounts (≈) assume the structure as drawn.
Key:
Format in all cases: functional
Human alphaherpesvirus 2 = experiment: Evaluation for antiviral activity against herpes simplex virus type 2 (strain G) in primary rabbit kidney cell culture
Method in brief: (§1)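 Primary rabbit kidney cell cultures infected with virus; the endpoint is the compound concentration that reduces virus-induced cytopathogenicity by 50%.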

Oryctolagus cuniculus = organism: Oryctolagus cuniculus; experiment: Evaluation for antiviral activity in primary rabbit kidney cell culture; conditions: read-out: Min cytotoxic concentration
L1210 = experiment: Evaluation for its inhibitory effect on proliferation of murine leukemia L1210 cells; conditions: Mus musculus, read-out: ID50 (the source's name)
[1] = system: Vesicular stomatitis virus; experiment: Evaluation for antiviral activity against vesion stomatitis virus in primary rabbit kidney cell culture; method in brief: as §1
Vaccinia virus = experiment: Evaluation for antiviral activity against vaccinia virus in primary rabbit kidney cell culture; conditions: Orthopoxvirus vaccinia; method in brief: as §1
Homo sapiens [2] = organism: Homo sapiens; experiment: Evaluation for its inhibitory effect on proliferation of human lymphoblast namalva cells; conditions: read-out: ID50 (the source's name)
FM3A = experiment: Evaluation for its inhibitory effect on proliferation of murine mammary carcinoma (FM3A) cells; conditions: Mus musculus, read-out: ID50 (the source's name)
Human alphaherpesvirus 1 = experiment: Evaluation for antiviral activity against herpes simplex virus type 1 (strain KOS) in primary rabbit kidney cell culture; method in brief: as §1
Homo sapiens [3] = organism: Homo sapiens; experiment: Evaluation for its inhibitory effect on proliferation of human lymphoblast Raji cells; conditions: read-out: ID50 (the source's name)

Compound `Cl.Cn1cc(NC(=O)c2cc(NC(=O)c3cc(N)cn3C)cn2C)cc1C(=O)NCCC(=N)N` [DEFORMYLDISTAMYCIN] has an MIC (Human alphaherpesvirus 2) of no less than 100 µg/mL, an MCC (Oryctolagus cuniculus) of 100 µg/mL and an IC50 (L1210) of 174 µg/mL. It also gave an MIC [1] of no less than 100 µg/mL, an MIC (Vaccinia virus) of 7 µg/mL and an IC50 (Homo sapiens [2]) of 29 µg/mL. For the same compound, the IC50 (FM3A) was 454 µg/mL, the MIC (Human alphaherpesvirus 1) was no less than 100 µg/mL and the IC50 (Homo sapiens [3]) was 32 µg/mL.

In the case of `Cl.Cn1cc(NC(=O)c2cc(NC(=O)CNC(=N)N)cn2C)cc1C(=O)NCCC(=N)N` [NETROPSIN CHLORIDE], the MIC (Human alphaherpesvirus 2) is reported as no less than 40 µg/mL, the MCC (Oryctolagus cuniculus) is reported as 40 µg/mL and the IC50 (L1210) is reported as 245 µg/mL. It also gave an MIC [1] of no less than 40 µg/mL, an MIC (Vaccinia virus) of 2 µg/mL and an IC50 (Homo sapiens [2]) of 103 µg/mL. It also gave an IC50 (FM3A) of 321 µg/mL, an MIC (Human alphaherpesvirus 1) of no less than 40 µg/mL and an IC50 (Homo sapiens [3]) of 139 µg/mL.

Compound `Cl.Cn1cc(NC(=O)c2nc(NC(=O)c3nc(NC(=O)CNC(=N)N)cn3C)cn2C)nc1C(=O)NCCC(=N)N` has an MIC (Human alphaherpesvirus 2) of no less than 100 µg/mL, an MCC (Oryctolagus cuniculus) of 100 µg/mL and an IC50 (L1210) of 42 µg/mL. The MIC [1] was no less than 100 µg/mL, the MIC (Vaccinia virus) was no less than 100 µg/mL and the IC50 (Homo sapiens [2]) was 100 µg/mL. It also gave an IC50 (FM3A) of 46 µg/mL, an MIC (Human alphaherpesvirus 1) of no less than 100 µg/mL and an IC50 (Homo sapiens [3]) of 52 µg/mL.

Compound `NC(=O)c1ncn([C@@H]2O[C@H](CO)[C@@H](O)[C@H]2O)n1` [RIBAVIRIN] has an MIC (Human alphaherpesvirus 2) greater than 400 µg/mL, an MCC (Oryctolagus cuniculus) greater than 400 µg/mL and an MIC [1] of 200 µg/mL (≈ 819 µM). The MIC (Vaccinia virus) was 30 µg/mL (≈ 123 µM) and the MIC (Human alphaherpesvirus 1) was greater than 400 µg/mL.

`CC[N+](CC)(CC)CC(=O)Nc1cc(C(=O)Nc2cc(C(=O)NCCC(=N)N)n(C)c2)n(C)c1.[Cl-]` gave an MIC (Human alphaherpesvirus 2) of 300 µg/mL, an MCC (Oryctolagus cuniculus) greater than 400 µg/mL and an IC50 (L1210) of 222 µg/mL. The MIC [1] was greater than 400 µg/mL, the MIC (Vaccinia virus) was 300 µg/mL and the IC50 (Homo sapiens [2]) was 180 µg/mL. For the same compound, the IC50 (FM3A) was 334 µg/mL, the MIC (Human alphaherpesvirus 1) was 300 µg/mL and the IC50 (Homo sapiens [3]) was 252 µg/mL.

Work on `Nc1ccnc2c1ncn2[C@@H]1C[C@H](CO)[C@@H](O)[C@H]1O` yielded an MIC (Human alphaherpesvirus 2) of no less than 400 µg/mL, an MCC (Oryctolagus cuniculus) greater than 400 µg/mL and an MIC (Vaccinia virus) of 0.3 µg/mL (≈ 1.14 µM). For the same compound, the MIC (Human alphaherpesvirus 1) was 200 µg/mL (≈ 757 µM).

Compound `Cn1cc(NC(=O)c2cc(NC(=O)C[N+](C)(C)C)cn2C)cc1C(=O)NCCC(=N)N.[Cl-]` has an MIC (Human alphaherpesvirus 2) greater than 200 µg/mL, an MCC (Oryctolagus cuniculus) of no less than 400 µg/mL and an IC50 (L1210) of 543 µg/mL. For the same compound, the MIC [1] was greater than 400 µg/mL, the MIC (Vaccinia virus) was 20 µg/mL and the IC50 (FM3A) was greater than 1000 µg/mL. For the same compound, the MIC (Human alphaherpesvirus 1) was greater than 200 µg/mL and the IC50 (Homo sapiens [3]) was 504 µg/mL.

Work on `Nc1ncnc2c1ncn2C[C@H](O)CO` [(S)-DHPA] yielded an MIC (Human alphaherpesvirus 2) greater than 400 µg/mL, an MCC (Oryctolagus cuniculus) greater than 400 µg/mL and an MIC [1] of 20 µg/mL (≈ 95.6 µM). The MIC (Vaccinia virus) was 70 µg/mL (≈ 335 µM) and the MIC (Human alphaherpesvirus 1) was greater than 400 µg/mL.

For `Cn1cc(NC(=O)CNC(=N)N)cc1C(=O)Nc1cn(C)c(C(=O)NCCC(=N)N)n1.O=S(=O)(O)O`, the MIC (Human alphaherpesvirus 2) was no less than 200 µg/mL, the MCC (Oryctolagus cuniculus) was 200 µg/mL and the IC50 (L1210) was greater than 100 µg/mL. The MIC [1] was no less than 200 µg/mL, the MIC (Vaccinia virus) was 40 µg/mL and the IC50 (Homo sapiens [2]) was greater than 100 µg/mL. It also gave an IC50 (FM3A) greater than 100 µg/mL, an MIC (Human alphaherpesvirus 1) of no less than 200 µg/mL and an IC50 (Homo sapiens [3]) greater than 100 µg/mL.

With `Cn1cc(NC(=O)c2nc(NC(=O)CNC(=N)N)cn2C)nc1C(=O)NCCC(=N)N.O=S(=O)(O)O` the MIC (Human alphaherpesvirus 2) was greater than 400 µg/mL, the MCC (Oryctolagus cuniculus) was greater than 400 µg/mL and the IC50 (L1210) was 238 µg/mL. For the same compound, the MIC [1] was greater than 400 µg/mL, the MIC (Vaccinia virus) was 300 µg/mL and the IC50 (Homo sapiens [2]) was 261 µg/mL. The IC50 (FM3A) was greater than 500 µg/mL, the MIC (Human alphaherpesvirus 1) was greater than 400 µg/mL and the IC50 (Homo sapiens [3]) was 316 µg/mL.

Compound `Cl.Cn1cc(NC(=O)c2nc(NC(=O)CNC(=N)N)cn2C)cc1C(=O)NCCC(=N)N` has an MIC (Human alphaherpesvirus 2) greater than 400 µg/mL, an MCC (Oryctolagus cuniculus) greater than 400 µg/mL and an IC50 (L1210) greater than 100 µg/mL. It also gave an MIC [1] greater than 400 µg/mL, an MIC (Vaccinia virus) of 40 µg/mL and an IC50 (Homo sapiens [2]) greater than 100 µg/mL. The IC50 (FM3A) was greater than 100 µg/mL, the MIC (Human alphaherpesvirus 1) was greater than 400 µg/mL and the IC50 (Homo sapiens [3]) was greater than 100 µg/mL.

`Cl.Cl.Cn1cc(NC(=O)c2cc(NC(=O)c3cc(NC=O)cn3C)cn2C)cc1C(=O)NCCC(=N)N` was tested, and the MIC (Human alphaherpesvirus 2) was 70 µg/mL, the MCC (Oryctolagus cuniculus) was 200 µg/mL and the IC50 (L1210) was 27 µg/mL. For the same compound, the MIC [1] was no less than 200 µg/mL, the MIC (Vaccinia virus) was 0.2 µg/mL and the IC50 (Homo sapiens [2]) was 22 µg/mL. For the same compound, the IC50 (FM3A) was 31 µg/mL, the MIC (Human alphaherpesvirus 1) was 70 µg/mL and the IC50 (Homo sapiens [3]) was 24 µg/mL.

For `Nc1ncnc2c1ccn2[C@@H]1O[C@H](CO)[C@@H](O)[C@H]1O` [TUBERCIDIN], the MIC (Human alphaherpesvirus 2) was no less than 0.4 µg/mL, the MCC (Oryctolagus cuniculus) was 0.4 µg/mL and the MIC (Vaccinia virus) was 0.07 µg/mL (≈ 0.263 µM). The MIC (Human alphaherpesvirus 1) was no less than 0.4 µg/mL.

With `Cl.Cn1cc(NC(=O)c2cc(N)cn2C)cc1C(=O)NCCC(=N)N` the MIC (Human alphaherpesvirus 2) was 150 µg/mL, the MCC (Oryctolagus cuniculus) was 400 µg/mL and the IC50 (L1210) was 276 µg/mL. For the same compound, the MIC [1] was no less than 400 µg/mL, the MIC (Vaccinia virus) was 20 µg/mL and the IC50 (Homo sapiens [2]) was 36 µg/mL. The IC50 (FM3A) was 327 µg/mL, the MIC (Human alphaherpesvirus 1) was 150 µg/mL and the IC50 (Homo sapiens [3]) was 43 µg/mL.

Source: ChEMBL document CHEMBL1123547, “Structure-activity relationship of novel oligopeptide antiviral and antitumor agents related to netropsin and distamycin” (1986)
